Laboratory results published in ChEMBL document CHEMBL4699636, “Novel 2,7-Diazaspiro[4,4]nonane Derivatives to Inhibit Mouse and Human Osteoclast Activities and Prevent Bone Loss in Ovariectomized Mice without Affecting Bone Formation” (J Med Chem, 2020).
The source made the active and inactive calls. No cut-off for these calls is given here.

Tests used:
[1] = target: T1, Dedicator of cytokinesis protein 5 (Homo sapiens, UniProt Q9H7D0); test: Inhibition of C-terminal 6-histidine tagged human DOCK5 (1212 to 1642 residues) expressed in Escherichia coli assessed as reduction in nucleotide exchange efficiency at 20 to 60 uM by N-methylanthraniloyl-GDP fluorescence based nucleotide exchange assay; details: dose microM 20-60
Outline: (§1)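 Mant-GDP-loaded His-tagged human RAC1 at 2.0 µM with 100 nM DOCK5 (residues 1212-1642) or TRIOGEF1 (R1232-T1550), both E. coli-expressed. Buffer: 50 mM Tris pH 8, 300 mM NaCl, 2 mM MgCl2, 1 mM DTT, 1% DMSO, 25 °C. Reaction started with 100 µM GTP. Fluorescence decay read at ex 360/em 440 nm, kobs by single-exponential fit, compound at 0, 20 or 60 µM, duplicates, as % of activity.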

Osteoclast [2] = test: Inhibition of resorption activity of mouse peripheral blood cell-derived osteoclasts at 5-10 uM incubated for 48 hrs by Kossa-staining based assay; assay type: functional, tissue-based; details: dose microM 5-10, time 48.0 hrs, in the assay text read “bone marrow-derived” for “peripheral blood cell-derived”
Outline: (§2)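 Osteoclasts from C57BL/6J mouse bone marrow, M-CSF then M-CSF 30 ng/mL plus RANKL 100 ng/mL. Day-3 cells reseeded on calcium phosphate-coated wells, compound added next day in 0.5% DMSO for 48 h, 8 wells per condition. 4 wells TRAP-stained for osteoclast counts, 4 von Kossa-stained for resorbed area. Activity expressed as resorption normalized to osteoclast number.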

[3] = Toxicity in mouse peripheral blood cell-derived osteoclasts assessed as reduction in osteoclasts number at 5-10 uM incubated for 48 hrs by TRAP-staining based assay; assay type: tissue-based; details: osteoclast, in the assay text read “bone marrow-derived” for “peripheral blood cell-derived”
Outline: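 Osteoclasts were derived from bone marrow of 4–8-week-old C57BL/6J mice, first with M-CSF 100 ng/mL for 48 h, then with M-CSF 30 ng/mL plus RANKL 100 ng/mL. At day 3 of differentiation they were detached with Accutase and seeded on calcium phosphate-coated wells. Next day, compound was added in 0.5% DMSO (8 wells/condition) for 48 h. Four wells were TRAP-stained (pH 5, tartrate, 1.5 h, 37 °C) and osteoclasts counted from images.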

[4] = tested on: Osteoclast (Homo sapiens); test: Inhibition of resorption activity of human peripheral blood cell-derived osteoclasts at 1-20 uM incubated for 48 hrs by Kossa-staining based assay; details: dose microM 1-20, time 48.0 hrs
[5] = target: Triple functional domain protein (Homo sapiens) (UniProt O75962); test: Inhibition of C-terminal 6-histidine tagged human TRIOGEF1 (R1232 to T1550 residues) expressed in Escherichia coli assessed as reduction in nucleotide exchange efficiency at 20 to 60 uM by N-methylanthraniloyl-GDP fluorescence based nucleotide exchange assay; details: dose microM 20-60; outline: as §1
[6] = tested on: Osteoclast (Homo sapiens); test: Toxicity in human peripheral blood cell-derived osteoclasts assessed as reduction in osteoclasts number at 20 uM incubated for 48 hrs by TRAP-staining based assay
[7] = target: Dedicator of cytokinesis protein 5 (Mus musculus) (UniProt B2RY04); test: Inhibition of DOCK5 in mouse osteoclasts assessed as induction of podosome belt organization defects at 100 uM incubated for 4 hrs followed by compound wash out by overnight recovery by immunofluorescence based assay; assay type: tissue-based; details: Osteoclast
Outline: (§3)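 Mouse bone-marrow osteoclasts, differentiated with M-CSF and RANKL on coverslips. Compound added to 100 µM final, 0.5% DMSO, for 4 h. Cells fixed directly, or after medium change and overnight recovery, then stained for vinculin and actin (phalloidin) and viewed by widefield microscopy for podosome belt organization.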

[8] = target: Dedicator of cytokinesis protein 5 (Mus musculus) (UniProt B2RY04); test: Inhibition of N-terminal GFP tagged mouse DOCK5 expressed in HEK293T cells assessed as reduction in exchange activity at 100 uM incubated for 1 hr by Western blot analysis based Rac-GTP pull-down assay; assay type: cell-based
Outline: (§4)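 HEK293T cells transiently expressing GFP-tagged DOCK5 DHR2 exchange domain (mouse, or human residues 1212-1642). Treated 1 h with compound in 1% DMSO, then lysed. Rac-GTP pulled down with GST-PakCRIB beads, 45 min at 4 °C, and detected by western blot. Band intensity normalized to lysate protein. Single dose 100 µM; dose-response in 1.5x steps for IC50.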

Osteoclast [9] = test: Inhibition of resorption activity of mouse peripheral blood cell-derived osteoclasts at 8 uM incubated for 48 hrs by Kossa-staining based assay; assay type: functional, tissue-based; details: in the assay text read “bone marrow-derived” for “peripheral blood cell-derived”; outline: as §2
[10] = target: T1, Dedicator of cytokinesis protein 5; test: Inhibition of N-terminal GFP tagged human DOCK5 (1212-1642 residues) expressed in HEK293T cells assessed as reduction in exchange activity incubated for 1 hr by Western blot analysis based Rac-GTP pull-down assay; assay type: cell-based; outline: as §4
[11] = target: Dedicator of cytokinesis protein 5 (Mus musculus) (UniProt B2RY04); test: Inhibition of DOCK5 in mouse osteoclasts assessed as induction of podosome belt organization defects at 100 uM incubated for 4 hrs by immunofluorescence based assay; details: Osteoclast; outline: as §3
Mus musculus [12] = test: Antiosteoporotic activity in C57BL6/J mouse model of OVX-induced bone loss assessed as degree of anisotropy (range 0-1) level in tibial metaphysis at 100 ug/kg, sc QD for 4 weeks by microCT analysis (0.53 +/- 0.07); assay type: functional; details: dose 100 µg/kg
Mus musculus [13] = test: Antiosteoporotic activity in C57BL6/J mouse model of OVX-induced bone loss assessed as trabecular separation level in femoral metaphysis at 100 ug/kg, sc QD for 4 weeks by histomorphometry (319.80 +/- 106.52 um); assay type: functional; details: dose 100 µg/kg
Mus musculus [14] = test: Antiosteoporotic activity in C57BL6/J mouse model of OVX-induced bone loss assessed as serum CTX-1 level […] at 100 ug/kg, sc QD for 4 weeks (165.38 +/- 54.93 %); assay type: functional; details: dose 100 µg/kg
[15] = Toxicity in C57BL6/J mouse model of OVX-induced bone loss assessed as effect on bone formation by measuring bone formation rate per trabecular bone surface level in femoral metaphysis at 100 ug/kg, sc QD for 4 weeks by histomorphometry ([…]); assay type: organism-based; details: in vivo, 0.1 mg/kg, 672 h, dose 100 µg/kg
[16] = Toxicity in C57BL6/J mouse model of OVX-induced bone loss assessed as effect on body weight at 100 ug/kg, sc QD for 4 weeks; assay type: organism-based; details: in vivo, 0.1 mg/kg, 672 h, dose 100 µg/kg
[17] = Toxicity in C57BL6/J mouse model of OVX-induced bone loss assessed as effect on bone formation by measuring mineralizing mineral apposition rate level in femoral metaphysis at 100 ug/kg, sc QD for 4 weeks by histomorphometry (1.62 +/ 0.21 um/d (lcm)); assay type: organism-based; details: in vivo, 0.1 mg/kg, 672 h, dose 100 µg/kg
[18] = Toxicity in C57BL6/J mouse model of OVX-induced bone loss assessed as effect on bone formation by measuring number of osteoblasts per bone surface level in femoral metaphysis at 100 ug/kg, sc QD for 4 weeks by histomorphometry (4.55 +/ 2.53 /mm); assay type: organism-based; details: in vivo, 0.1 mg/kg, 672 h, dose 100 µg/kg
Mus musculus [19] = test: Antiosteoporotic activity in C57BL6/J mouse model of OVX-induced bone loss assessed as structure model index level in tibial metaphysis at 100 ug/kg, sc QD for 4 weeks by microCT analysis (1.92 +/- 0.19); assay type: functional; details: dose 100 µg/kg
[20] = Toxicity in C57BL6/J mouse model of OVX-induced bone loss assessed as effect on bone formation by measuring osteocalcin level at 100 ug/kg, sc QD for 4 weeks […]; assay type: organism-based; details: in vivo, 0.1 mg/kg, 672 h, dose 100 µg/kg
Mus musculus [21] = test: Antiosteoporotic activity in C57BL6/J mouse model of OVX-induced bone loss assessed as trabecular thickness level in femoral metaphysis at 100 ug/kg, sc QD for 4 weeks by histomorphometry (39.96 +/- 5.42 um); assay type: functional; details: dose 100 µg/kg
Mus musculus [22] = test: Antiosteoporotic activity in C57BL6/J mouse model of OVX-induced bone loss assessed as cortical thickness level in tibial diaphysis at 100 ug/kg, sc QD for 4 weeks by microCT analysis (179.27 +/- 7.57 um); assay type: functional; details: dose 100 µg/kg
[23] = Toxicity in C57BL6/J mouse model of OVX-induced bone loss assessed as effect on bone formation by measuring osteoblast surface per trabecular bone surface level in femoral metaphysis at 100 ug/kg, sc QD for 4 weeks by histomorphometry (5.03 +/ 2.92 %); assay type: organism-based; details: in vivo, 0.1 mg/kg, 672 h, dose 100 µg/kg
[24] = Toxicity in C57BL6/J mouse model of OVX-induced bone loss assessed as effect on bone formation by measuring mineralizing surface per trabecular bone surface level in femoral metaphysis at 100 ug/kg, sc QD for 4 weeks by histomorphometry (27.90 +/ 8.22 %); assay type: organism-based; details: in vivo, 0.1 mg/kg, 672 h, dose 100 µg/kg
Mus musculus [25] = test: Antiosteoporotic activity in C57BL6/J mouse model of OVX-induced bone loss assessed as trabecular bone volume per tissue volume level in femoral metaphysis at 100 ug/kg, sc QD for 4 weeks by histomorphometry (11.67 +/- 2.37%); assay type: functional; details: dose 100 µg/kg
Mus musculus [26] = test: Antiosteoporotic activity in C57BL6/J mouse model of OVX-induced bone loss assessed as trabecular number level in femoral metaphysis at 100 ug/kg, sc QD for 4 weeks by histomorphometry (2.99 +/- 0.80 /mm); assay type: functional; details: dose 100 µg/kg
Mus musculus [27] = test: Antiosteoporotic activity in C57BL6/J mouse model of OVX-induced bone loss assessed as trabecular bone volume per tissue volume level in tibial metaphysis at 100 ug/kg, sc QD for 4 weeks by microCT analysis (17.49 +/- 2.91 %); assay type: functional; details: dose 100 µg/kg
Mus musculus [28] = test: Antiosteoporotic activity in C57BL6/J mouse model of OVX-induced bone loss assessed as trabecular pattern factor level in tibial metaphysis at 100 ug/kg, sc QD for 4 weeks by microCT analysis (17.17 +/- 3.41 […]); assay type: functional; details: dose 100 µg/kg

Chain of Dedicator of cytokinesis protein 5 (Mus musculus) (B2RY04 whole entry, the tested form may be a part): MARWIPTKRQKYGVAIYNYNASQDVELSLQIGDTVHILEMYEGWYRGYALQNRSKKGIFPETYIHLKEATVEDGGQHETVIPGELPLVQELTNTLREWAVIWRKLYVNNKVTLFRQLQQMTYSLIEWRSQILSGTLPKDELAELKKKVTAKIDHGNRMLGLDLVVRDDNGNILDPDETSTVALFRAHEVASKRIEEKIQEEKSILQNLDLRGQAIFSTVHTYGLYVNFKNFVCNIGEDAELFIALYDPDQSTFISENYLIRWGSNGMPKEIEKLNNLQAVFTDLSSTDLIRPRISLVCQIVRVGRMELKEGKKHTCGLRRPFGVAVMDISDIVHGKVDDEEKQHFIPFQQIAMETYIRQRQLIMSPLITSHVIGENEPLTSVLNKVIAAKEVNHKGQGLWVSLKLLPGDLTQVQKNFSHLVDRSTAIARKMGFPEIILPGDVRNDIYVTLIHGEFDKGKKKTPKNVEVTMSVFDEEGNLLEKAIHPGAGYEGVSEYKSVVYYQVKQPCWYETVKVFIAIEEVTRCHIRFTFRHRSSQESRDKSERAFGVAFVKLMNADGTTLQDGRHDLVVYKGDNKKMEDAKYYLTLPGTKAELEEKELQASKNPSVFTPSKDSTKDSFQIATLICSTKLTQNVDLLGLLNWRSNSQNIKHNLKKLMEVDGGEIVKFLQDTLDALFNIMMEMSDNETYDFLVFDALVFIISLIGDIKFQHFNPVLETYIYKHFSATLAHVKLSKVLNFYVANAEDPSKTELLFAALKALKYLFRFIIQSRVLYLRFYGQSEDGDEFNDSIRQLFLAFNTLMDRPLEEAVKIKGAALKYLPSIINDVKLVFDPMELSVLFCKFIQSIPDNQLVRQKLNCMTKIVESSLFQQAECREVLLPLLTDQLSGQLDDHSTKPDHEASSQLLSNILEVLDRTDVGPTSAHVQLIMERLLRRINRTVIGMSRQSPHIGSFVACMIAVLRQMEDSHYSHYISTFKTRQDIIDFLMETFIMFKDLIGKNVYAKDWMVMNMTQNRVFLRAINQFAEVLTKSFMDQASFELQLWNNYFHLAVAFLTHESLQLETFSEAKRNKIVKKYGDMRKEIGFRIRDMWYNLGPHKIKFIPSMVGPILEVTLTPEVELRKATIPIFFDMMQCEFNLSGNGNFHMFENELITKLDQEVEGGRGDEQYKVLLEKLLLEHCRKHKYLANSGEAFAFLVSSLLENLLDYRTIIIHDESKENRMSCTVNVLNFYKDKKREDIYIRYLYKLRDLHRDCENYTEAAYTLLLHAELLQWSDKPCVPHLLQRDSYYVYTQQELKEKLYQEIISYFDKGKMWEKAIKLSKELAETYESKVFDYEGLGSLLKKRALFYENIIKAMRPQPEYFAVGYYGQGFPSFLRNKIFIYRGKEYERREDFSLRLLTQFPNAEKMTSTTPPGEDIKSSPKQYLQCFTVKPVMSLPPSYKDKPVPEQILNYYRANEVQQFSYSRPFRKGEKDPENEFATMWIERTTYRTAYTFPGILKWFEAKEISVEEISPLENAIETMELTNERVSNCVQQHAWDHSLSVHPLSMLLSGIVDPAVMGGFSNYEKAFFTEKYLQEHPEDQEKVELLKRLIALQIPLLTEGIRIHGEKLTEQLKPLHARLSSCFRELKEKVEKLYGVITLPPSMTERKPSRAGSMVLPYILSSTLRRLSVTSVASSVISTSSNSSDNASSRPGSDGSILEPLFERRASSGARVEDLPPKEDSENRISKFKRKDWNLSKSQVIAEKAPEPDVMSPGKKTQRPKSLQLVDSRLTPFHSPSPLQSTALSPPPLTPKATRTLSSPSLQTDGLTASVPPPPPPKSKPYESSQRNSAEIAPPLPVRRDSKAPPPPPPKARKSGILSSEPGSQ
T1 sequence (Q9H7D0 whole entry, the tested form may be a part): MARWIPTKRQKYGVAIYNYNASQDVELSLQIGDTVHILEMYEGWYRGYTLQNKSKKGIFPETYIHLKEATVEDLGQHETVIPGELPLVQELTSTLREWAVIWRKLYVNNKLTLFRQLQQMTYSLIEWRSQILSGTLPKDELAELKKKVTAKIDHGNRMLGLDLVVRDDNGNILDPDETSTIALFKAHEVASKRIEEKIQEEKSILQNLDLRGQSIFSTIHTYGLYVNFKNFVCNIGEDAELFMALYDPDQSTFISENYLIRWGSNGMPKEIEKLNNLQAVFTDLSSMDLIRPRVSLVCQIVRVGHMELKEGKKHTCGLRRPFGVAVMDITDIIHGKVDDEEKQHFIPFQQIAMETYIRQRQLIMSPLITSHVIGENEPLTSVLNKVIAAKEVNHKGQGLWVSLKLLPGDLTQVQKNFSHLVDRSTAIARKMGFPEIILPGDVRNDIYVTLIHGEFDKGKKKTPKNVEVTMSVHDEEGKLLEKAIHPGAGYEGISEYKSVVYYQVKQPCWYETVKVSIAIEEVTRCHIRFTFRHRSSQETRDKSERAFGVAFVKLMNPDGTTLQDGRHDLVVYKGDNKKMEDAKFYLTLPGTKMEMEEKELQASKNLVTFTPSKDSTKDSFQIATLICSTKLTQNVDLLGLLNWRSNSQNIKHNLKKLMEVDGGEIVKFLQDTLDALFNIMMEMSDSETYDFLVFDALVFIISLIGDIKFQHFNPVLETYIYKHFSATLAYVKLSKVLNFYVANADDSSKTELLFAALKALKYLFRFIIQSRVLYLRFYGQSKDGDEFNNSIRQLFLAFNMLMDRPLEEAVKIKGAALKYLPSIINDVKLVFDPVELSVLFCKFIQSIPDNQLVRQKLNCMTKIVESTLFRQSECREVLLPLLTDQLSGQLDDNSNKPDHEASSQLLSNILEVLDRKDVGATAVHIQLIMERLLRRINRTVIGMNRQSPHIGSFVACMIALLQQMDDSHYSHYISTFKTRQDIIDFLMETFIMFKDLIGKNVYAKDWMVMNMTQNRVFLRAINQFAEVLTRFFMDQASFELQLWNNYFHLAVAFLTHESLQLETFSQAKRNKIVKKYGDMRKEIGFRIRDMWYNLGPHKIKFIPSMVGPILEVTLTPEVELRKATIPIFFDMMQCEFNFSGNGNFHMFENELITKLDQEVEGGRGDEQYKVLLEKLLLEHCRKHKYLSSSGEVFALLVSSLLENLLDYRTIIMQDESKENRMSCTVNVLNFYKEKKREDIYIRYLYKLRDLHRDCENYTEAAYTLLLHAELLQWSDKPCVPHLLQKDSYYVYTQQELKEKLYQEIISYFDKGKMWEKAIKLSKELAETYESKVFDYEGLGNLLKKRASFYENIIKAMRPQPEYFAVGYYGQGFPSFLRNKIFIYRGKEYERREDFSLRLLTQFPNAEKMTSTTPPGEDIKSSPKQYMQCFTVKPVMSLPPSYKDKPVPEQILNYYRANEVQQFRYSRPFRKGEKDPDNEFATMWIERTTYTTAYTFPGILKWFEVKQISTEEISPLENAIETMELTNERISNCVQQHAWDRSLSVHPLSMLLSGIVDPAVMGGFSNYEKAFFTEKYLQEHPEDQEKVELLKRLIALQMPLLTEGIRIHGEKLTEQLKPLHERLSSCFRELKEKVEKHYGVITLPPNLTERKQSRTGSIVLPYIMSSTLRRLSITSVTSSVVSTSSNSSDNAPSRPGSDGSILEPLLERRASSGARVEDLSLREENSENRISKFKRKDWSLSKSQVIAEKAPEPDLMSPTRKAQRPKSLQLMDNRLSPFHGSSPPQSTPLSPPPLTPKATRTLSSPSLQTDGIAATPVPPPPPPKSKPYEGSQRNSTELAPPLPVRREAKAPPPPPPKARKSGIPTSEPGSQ

**Q.** For `COc1ccc(N2CCC3(CCN(Cc4cccc(Cl)c4)C3)C2=O)cc1C` (stereo unspecified), which inhibition [1] is on record?
**A.** inactive

**Q.** And the inhibition (Osteoclast [2])?
**A.** Active

**Q.** And the Activity [3]?
**A.** Toxic

**Q.** Which results are given for `O=C1N(c2cccc(F)c2)CCC12CCN(Cc1cccc(Cl)c1)C2` (stereo unspecified)?
**A.** inhibition [1]: inactive; inhibition (Osteoclast [2]): Active; Activity [3]: Toxic

**Q.** Which inhibition [4] does the source give for `NCCCC(O)(P(=O)(O)O)P(=O)(O)O` here?
**A.** Active

**Q.** What does the source list for `O=S1(=O)N(c2ccccc2)C[C@H](O)[C@]12CCN(Cc1ccc(Cl)c(Cl)c1)C2` (racemic)?
**A.** inhibition [5]: inactive; inhibition [1]: 67%; Activity [6]: Toxic; inhibition (Osteoclast [2]): Active; inhibition [4]: Active

**Q.** Which results are given for `O=S1(=O)N(c2ccccc2)C[C@H](O)[C@]12CCN(Cc1cccc(Cl)c1)C2` (racemic)?
**A.** inhibition [7]: inactive; inhibition [8]: Active; inhibition [1]: inactive; inhibition (Osteoclast [9]): Active; inhibition (Osteoclast [2]): Active; IC50 [10]: 24 µM; inhibition [11]: Active

**Q.** For `COc1ccc(CN2CC[C@@]3(C2)[C@@H](O)CN(c2ccccc2)S3(=O)=O)cc1F` (racemic), which inhibition [1] is on record?
**A.** inactive

**Q.** And the inhibition (Osteoclast [2])?
**A.** Active

**Q.** For `Cn1cc(CN2CC[C@@]3(C2)[C@@H](O)CN(c2ccccc2)S3(=O)=O)c2ccccc21` (racemic), which inhibition [1] is on record?
**A.** inactive

**Q.** What about the inhibition (Osteoclast [2]) of the same compound?
**A.** Active

**Q.** With `O=S1(=O)N(c2ccccc2)C[C@H](O)[C@]12CCN(Cc1ccc3c(c1)CCC3)C2` (racemic) as the compound, how does the inhibition [1] read?
**A.** inactive

**Q.** And the inhibition (Osteoclast [2])?
**A.** Active

**Q.** Which results are given for `O=S1(=O)N(c2ccccc2)C[C@H](O)[C@]12CCN(Cc1ccccc1Cl)C2` (racemic)?
**A.** inhibition [1]: inactive; inhibition (Osteoclast [2]): Active

**Q.** What does the source list for `O=S1(=O)N(c2ccccc2)C[C@H](O)[C@]12CCN(Cc1cnc3ccccc3c1)C2` (racemic)?
**A.** inhibition [1]: inactive; inhibition (Osteoclast [2]): Active

**Q.** What does the source list for `O.O=P(O)(O)C(O)(Cn1ccnc1)P(=O)(O)O` [ZOLEDRONIC ACID]?
**A.** Activity_index (Mus musculus [12]): 0.25; Activity (Mus musculus [13]): 132.16 um; Activity (Mus musculus [14]): 73.18%; Activity [15]: 34.28 um3/um2/yr; Activity [16]: Non-Toxic; Activity [17]: 1.11 micrometer/day; Activity [18]: 0.54 /millimeter; Activity_index (Mus musculus [19]): -1.36; Activity [20]: 42.55%; Activity (Mus musculus [21]): 44.8 µm; Activity (Mus musculus [22]): 189.5 um; Activity [23]: 0.52%; Activity [24]: 8.51%; Activity (Mus musculus [25]): 26.19%; Activity (Mus musculus [26]): 5.92 /millimeter; Activity (Mus musculus [27]): 43.96%; Activity (Mus musculus [28]): -35.6 1/mm
